Measured values taken from publication PMC11421684 (Food and chemical toxicology : an international journal …, 2014).
“And” between values parts separate entries of the source, which are not always exact repeats. Equal entries are not always repeated.

Columns and labels:
[1] = Serum triazine analysis by LC-MS/MS; format: in vivo; conditions: pregnant female rats, individual rat; label = dose group; LOD 0.4 μg/mL
Summary of the method: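 Serum was collected from each rat after 10 daily gavages of 1000 mg/kg BW/day test compound or vehicle. Melamine and cyanuric acid were quantified by a previously published LC-MS/MS method, validated with pre-spiked serum samples at several fortification levels. Natural-log serum concentrations were compared between pregnant and non-pregnant rats by two-sided t-test (p ≤ 0.05).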

rats = test: Clinical observations and survival; format: in vivo, rat; conditions: pregnant and non-pregnant rats; 1000 mg/kg BW/day
Summary of the method: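 Female rats, time-pregnant or non-pregnant, were weight-stratified and randomised from GD10. They were gavaged each morning for 10 days with 1% CMC-Na vehicle or 1000 mg/kg BW/day test compound at 1 mL/100 g (n = 11/group; pregnant high-triazine group n = 13). Observations were made at least twice on day 1, then at least daily, covering skin, fur, eyes, mucosa, autonomic/CNS signs and behaviour. Animals removed early were counted as deaths.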

[2] = Formalin, ethanol and freezing effects on renal crystals; parameters: species or system rat
Summary of the method: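 Fresh kidney wet-mounts with crystal rank 4–5 were flooded with 10% neutral buffered formalin and photographed repeatedly. Times were 0, 1, 2, 3 and 24 h for melamine-exposed kidney and 0, 10, 20, 30 min and 1 h for cyanuric acid-exposed kidney. Sections in 100% ethanol were checked daily for up to 6 days. Frozen tissue, either freeze–thawed or held at −70 °C, was cut into 6 μm cryosections, unstained or unfixed H&E.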

[3] = Serum chemistry, renal function; format: in vivo, rat; conditions: for Blood urea nitrogen (mean ± SEM) / Creatinine (mean ± SEM) / Uric acid (mean ± SEM): serum
Summary of the method: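 Serum was taken from pregnant and non-pregnant rats after 10 days of gavage with vehicle or 1000 mg/kg BW/day test compound. Samples were brought to room temperature. BUN, creatinine and uric acid were measured on a benchtop veterinary chemistry analyser. Results were compared with control and the other treated group.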

[4] = Amniotic fluid triazine analysis by LC-MS/MS; format: in vivo, rat; conditions: pregnant female rats, pooled by dam; label = dose group; LOD 0.4 μg/mL
Summary of the method: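 Amniotic fluid came from GD20 dams gavaged for 10 days with vehicle or 1000 mg/kg BW/day test compound. Melamine and cyanuric acid were measured by a previously published LC-MS/MS method, validated with pre-spiked amniotic fluid. Serum-to-amniotic fluid Pearson correlations were run only on rats with both samples (p ≤ 0.05).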

[5] = oral, female rats; ref Jacob et al., 2012; cited from earlier work
kidney = test: Kidney wet-mount analysis for renal crystals; format: in vivo, rat; conditions: pregnant and non-pregnant combined, wet-mount
Summary of the method: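 After 10 days of gavage at 1000 mg/kg BW/day, a thin fresh renal slice spanning cortex and medulla was weighed. It was compressed between two slides with a coverslip and examined fresh by light microscopy. Crystals were ranked on a subjective 0–5 scale; some views used polarised light.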

[6] = Body weight and organ weights standardized to body weight; format: in vivo, rat; conditions: for GD20 Body weight (g ± SEM) / Heart weight standardized to body weight (% ± SEM) / Left kidney weight standardized to body weight (% ± SEM) / Liver weight standardized to body weight (% ± SEM) / Right kidney weight standardized to body weight (% ± SEM) / Spleen weight standardized to body weight (% ± SEM) / Paired kidney weight standardized to body weight (% ± SEM): 1000 mg/kg BW/day; for Paired kidney weight standardized to body weight (% ± SEM): group mean, 1000 mg/kg/day
[7] = Weight gains, feed and water consumption of gavaged rats; format: in vivo, rat; conditions: for Total feed consumption (g ± SEM) / Total water consumption (g ± SEM): 1000 mg/kg BW/day
Summary of the method: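 Rats were housed singly at 18–26 °C, 40–70% RH and 12 h light/dark, with feed and water ad libitum. They were gavaged for 10 days from GD10 with vehicle (1% CMC-Na) or 1000 mg/kg BW/day test compound. Fluid intake was measured every 3 days and feed every 7 days. For dams, adjusted gain = GD20 body weight minus gravid uterus weight and GD10 weight.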

kidney and bladder = test: Histopathology of kidney and bladder; format: in vivo, rat
pregnant rats = test: Reproductive indices at necropsy; format: in vivo, rat
Summary of the method: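 Time-pregnant rats were gavaged daily for 10 days from GD10 with 1% CMC-Na or 1000 mg/kg BW/day test compound. At necropsy the gravid uterus was removed whole and weighed, and corpora lutea, implants, and early and late deaths were recorded. Groups were compared against both control and the other triazine group.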

fetuses = test: Fetal data; format: in vivo, rat; conditions: dams, 1000 mg/kg BW/day, GD20
Summary of the method: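 Dams were dosed by gavage (1000 mg/kg BW/day or 1% CMC-Na vehicle) for 10 days from GD10. At GD20 necropsy, the gravid uterus was removed whole and weighed. Each viable fetus was recorded for uterine position, sex, weight, crown-rump length and external abnormalities. Runts were defined as below 70% of the control litter average weight by gender.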

[8] = not pregnant rats, 1000 mg/kg BW/day
[9] = pregnant and non-pregnant pooled
[10] = pregnant rats, 1000 mg/kg BW/day
[11] = dams, 1000 mg/kg BW/day, necropsy GD20

Q: Which results are given for `Oc1nc(O)nc(O)n1` [CYA, cyanuric acid]?
A: MEL concentration, Serum [1]: <LOD; Maternal health during 10 day dosing period (rats): no treatment related health effects; Stability of crystals to freeze–thaw cycles ([2]; frozen kidney tissue, CYA stable if held at −70 °C): dissolved; Time at which almost all crystals were gone in formalin ([2]; kidney wet-mount sections): 30 min; Effect on uric acid serum levels versus control rats ([3]; 1000 mg/kg BW/day): did not appear to have an effect; Mean BUN of treated rats with renal crystals ([3]; 4 rats (2 pregnant and 2 non-pregnant)): 31 mg/dL; Blood urea nitrogen (mean ± SEM) [3, 8]: 17.82 ± 2.33 mg/dL; Creatinine (mean ± SEM) [3, 8]: 0.59 ± 0.07 mg/dL; Uric acid (mean ± SEM) [3, 8]: 5.26 ± 0.27^& mg/dL; Mean BUN of the other treated rats (without crystals) [3, 9]: 15 mg/dL; Mean creatinine of treated rats with crystals [3, 9]: 1.1 mg/dL; Mean creatinine of treated rats without crystals [3, 9]: 0.5 mg/dL; Blood urea nitrogen (mean ± SEM) [3, 10]: 17.45 ± 2.26 mg/dL; Creatinine (mean ± SEM) [3, 10]: 0.59 ± 0.07 mg/dL; Uric acid (mean ± SEM) [3, 10]: 3.37 ± 0.28 mg/dL; MEL concentration, Amniotic Fluid [4]: <LOD; Area under the curve (AUC) [5]: 1375 ng·h/mL; Half-life [5]: 59.4 min; Treated rats that developed renal crystals (percent) (kidney; MEL n = 24, CYA n = 22): 18%; Number of treated rats that developed renal crystals (kidney; MEL of 24, CYA of 22): 4; GD20 Body weight (g ± SEM) ([6]; not pregnant rats): 234.3 ± 4.5 g; Heart weight standardized to body weight (% ± SEM) ([6]; not pregnant rats): 0.38 ± 0.01%; Left kidney weight standardized to body weight (% ± SEM) ([6]; not pregnant rats): 0.43 ± 0.02%; Liver weight standardized to body weight (% ± SEM) ([6]; not pregnant rats): 3.48 ± 0.07 %; Right kidney weight standardized to body weight (% ± SEM) ([6]; not pregnant rats): 0.45 ± 0.03%; Spleen weight standardized to body weight (% ± SEM) ([6]; not pregnant rats): 0.23 ± 0.02%; Paired kidney weight standardized to body weight (% ± SEM) ([6]; not pregnant rats): 0.88% and 0.88 ± 0.05%; GD20 Body weight (g ± SEM) ([6]; pregnant rats): 351.3 ± 6.1 g; Heart weight standardized to body weight (% ± SEM) ([6]; pregnant rats): 0.30 ± 0.01%; Left kidney weight standardized to body weight (% ± SEM) ([6]; pregnant rats): 0.28 ± 0.02%; Liver weight standardized to body weight (% ± SEM) ([6]; pregnant rats): 3.58 ± 0.09%; Right kidney weight standardized to body weight (% ± SEM) ([6]; pregnant rats): 0.30 ± 0.01%; Spleen weight standardized to body weight (% ± SEM) ([6]; pregnant rats): 0.17 ± 0.01%; Paired kidney weight standardized to body weight (% ± SEM) ([6]; pregnant rats): 0.58% and 0.58 ± 0.03%; Standardized paired kidney weight of individual rats with renal crystals ([6]; two non-pregnant rats with crystals, both the same value): 1.22%; Standardized paired kidney weight of individual rats with renal crystals ([6]; two pregnant rats with crystals): 0.74% and 0.77%; Total feed consumption (g ± SEM) ([7]; not pregnant rats): 158.6 ± 8.8 g; Total water consumption (g ± SEM) ([7]; not pregnant rats): 264 ± 21.2 g; Total bw gain (g ± SEM) ([7]; not pregnant rats, 1000 mg/kg BW/day gavage 10 days, brackets indicate negative): 16.0 ± 4.1 g; Total feed consumption (g ± SEM) ([7]; pregnant rats): 220.1 ± 5.4 g; Total water consumption (g ± SEM) ([7]; pregnant rats): 353.6 ± 17.5 g; Total bw gain (g ± SEM) ([7]; pregnant rats, 1000 mg/kg BW/day gavage GD10-20): 94.2 ± 3.3 g; Number of rats with epithelial necrosis in the bladder (kidney and bladder; MEL: pregnant rats, minimal to marked, CYA: 1 pregnant, 2 non-pregnant, mild): Three; Number of rats with tubular dilation and necrosis (kidney and bladder; kidney, H&E, of 22 treated rats): 5; Effect on reproductive indices compared with controls (pregnant rats; 1000 mg/kg BW/day): did not appear to have an effect; No. corpea lutea (mean ± SEM) (pregnant rats; dams, 1000 mg/kg BW/day gavage GD10-20, necropsy GD20): 15.1 ± 0.5; Early and late deaths (mean% of implants ± SEM) (pregnant rats; [11]): 3.4 ± 1.6 % of implants; Early deaths (mean% of implants ± SEM) (pregnant rats; [11]): 1.3 ± 0.9 % of implants; Implant efficiency (mean% ± SEM) (pregnant rats; [11]): 90.7 ± 3.0%; Late deaths (mean% of implants ± SEM) (pregnant rats; [11]): 2.0 ± 1.6 % of implants; No. fetuses alive (mean ± SEM) (pregnant rats; [11]): 13.2 ± 0.6; No. implants (mean ± SEM) (pregnant rats; [11]): 13.6 ± 0.5; Percent alive both genders (mean% ± SEM) (pregnant rats; [11]): 96.7 ± 1.6%; Percent live females (mean% ± SEM) (pregnant rats; [11]): 40.7 ± 3.8%; Average crown rump length (mean cm ± SEM) (fetuses): 4.10 ± 0.02 cm; Average fetal body weight (g ± SEM) (fetuses): 4.06 ± 0.05 g; Litter size (mean ± SEM) (fetuses): 13.2 ± 0.6
